Laboratory results published in article PMC6785838 (Journal of peptide science : an official publication of the …, 2019).

Legend:
[1] = cited from earlier work
[2] = Stability test of Sec-containing peptides in oxygenated buffer; format: physicochemical; details: for β-syn elimination: dehydroalanine-containing peptide (species D) by MS: 96 h in oxygenated KP buffer pH 8.0, 25 °C, positive ESI-MS, linear ion trap; for Deselenization seen as red selenium precipitate / color change: peptide 1 mM in oxygenated KP buffer pH 8.0, 96 h, visual inspection
In short: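 Test peptides incubated in oxygenated KP buffer, pH 8.0, at 25 °C. Aliquots taken at 24, 48 and 96 h and centrifuged to pellet precipitated selenium. For MS, samples from time zero and 96 h were infused through a guard column at 10 μL/min into 100 μL/min 50/50 water/acetonitrile with 0.1% formic acid, using positive ESI and a linear ion trap scan over m/z 200–1800. Tubes with 1 mM peptide were photographed.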

| Molecule | Water solubility [1] | β-syn elimination: dehydroalanine-containing peptide (species D) by MS [2] | Deselenization seen as red selenium precipitate / color change [2] |
| --- | --- | --- | --- |
| O=c1c2ccccc2[se]n1-c1ccccc1 [ebselen, 2-phenyl-1,2-benzisoselenazol-3(2H)-one] | not water soluble | – | – |
| H-(αMe)Sec-Gly-Thr-Thr-Val-Arg-Asp-Tyr-Thr-Gln-OH [peptide 11] | – | absent | no color change was observed |
| H-Sec-Gly-Thr-Thr-Val-Arg-Asp-Tyr-Thr-Gln-OH [peptide 12] | – | β-syn elimination occurred | red precipitate clearly forms |
